Experimental data of several laboratories.
Protocols differ between the studies behind these lines.
Target: Serine/threonine-protein kinase TAO2 (TAOK2, Homo sapiens, UniProt Q9UL54)
Residues used in one study (Q9UL54 1-1235): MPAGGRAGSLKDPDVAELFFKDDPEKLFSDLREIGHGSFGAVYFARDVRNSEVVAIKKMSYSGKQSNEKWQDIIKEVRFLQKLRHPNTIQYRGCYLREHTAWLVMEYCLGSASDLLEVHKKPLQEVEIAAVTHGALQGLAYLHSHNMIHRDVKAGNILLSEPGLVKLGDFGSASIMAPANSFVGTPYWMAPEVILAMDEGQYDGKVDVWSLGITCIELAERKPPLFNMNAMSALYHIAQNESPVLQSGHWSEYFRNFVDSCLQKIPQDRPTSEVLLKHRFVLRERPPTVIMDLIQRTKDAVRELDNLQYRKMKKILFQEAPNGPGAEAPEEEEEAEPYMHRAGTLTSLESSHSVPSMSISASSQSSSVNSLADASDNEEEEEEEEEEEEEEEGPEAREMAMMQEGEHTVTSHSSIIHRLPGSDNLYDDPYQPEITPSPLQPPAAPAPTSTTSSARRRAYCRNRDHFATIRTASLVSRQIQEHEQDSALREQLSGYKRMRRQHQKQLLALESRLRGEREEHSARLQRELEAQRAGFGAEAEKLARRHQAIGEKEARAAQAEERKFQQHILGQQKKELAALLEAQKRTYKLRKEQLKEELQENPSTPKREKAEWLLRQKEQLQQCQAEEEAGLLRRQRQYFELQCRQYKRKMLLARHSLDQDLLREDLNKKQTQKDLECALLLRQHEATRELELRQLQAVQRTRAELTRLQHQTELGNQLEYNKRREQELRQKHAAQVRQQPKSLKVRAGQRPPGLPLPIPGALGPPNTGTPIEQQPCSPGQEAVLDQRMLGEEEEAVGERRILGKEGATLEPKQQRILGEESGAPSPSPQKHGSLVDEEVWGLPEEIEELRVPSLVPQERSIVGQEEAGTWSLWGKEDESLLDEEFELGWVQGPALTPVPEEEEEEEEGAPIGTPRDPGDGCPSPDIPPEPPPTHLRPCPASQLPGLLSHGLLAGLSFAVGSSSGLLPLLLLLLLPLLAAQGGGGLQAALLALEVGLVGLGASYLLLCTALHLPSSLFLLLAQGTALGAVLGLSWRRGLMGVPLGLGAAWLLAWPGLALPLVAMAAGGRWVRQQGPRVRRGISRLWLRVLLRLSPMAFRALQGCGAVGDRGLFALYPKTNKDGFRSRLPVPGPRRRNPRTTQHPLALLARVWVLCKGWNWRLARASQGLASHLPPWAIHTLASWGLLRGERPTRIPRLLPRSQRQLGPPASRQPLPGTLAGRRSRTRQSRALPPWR

SMILES	test	setting	remaining binding
Cc1nc(C2CCN(C(=O)c3ccc(OC(F)(F)F)cc3N)CC2)c2ncc(N3CCN(C)CC3)cc2n1	cell-free assay, competition with immobilised ligand	1 µM	100%
CN(CCCC(F)(F)F)c1nccc(-c2cnn3ncccc23)n1	binding	1 µM	100%
O=C(NCCCN1CCOCC1)c1ccc(Nc2nccc(-c3cc4ccccc4s3)n2)cc1	binding, competition with immobilised ligand	1 µM	80%
C[C@@H](c1ccc(-n2cnc3c(N)ncnc32)cc1)N1CCc2nn(C)c(Cc3ccccc3)c2C1=O	binding, competition with immobilised ligand	0.1 µM	70%
N[C@@H]1CCN(c2nccc(-c3cnn4ncccc34)n2)C1	binding	1 µM	100%
CCc1ccccc1C(=O)Nc1n[nH]c2c(C)c(F)c(C3C(C#N)=C(C)N(C)C(C)=C3C#N)cc12	cell-free assay, competition with immobilised ligand	1 µM	96%
O=C(Nc1c[nH]nc1C(=O)NC1CCNCC1)c1cc(F)cc(F)c1	binding, competition with immobilised ligand	1 µM	61%
CN(C)c1nccc(-c2cnn3ncccc23)n1	binding	1 µM	85%
CNC(=O)[C@@H]1CC[C@@H](n2c(-c3ccc4cnccc4c3)nc3ccc(C(=O)NCc4cccc(C(N)=O)c4)cc32)C1	binding, competition with immobilised ligand	1 µM	98%
CCOC(=O)c1cc2cc(-c3cc(C(=O)NCc4ccc(C(=O)O)cc4)nn3C)ccc2[nH]1	cell-free assay, competition with immobilised ligand	0.1 µM	90%
c1cncc(-c2cccc(Nc3nccc(NC4CCCCC4)n3)c2)c1	binding, competition with immobilised ligand	10 µM	94%
COc1ncc2cc3ccccc3nc2c1C#N	cell-free assay, competition with immobilised ligand	5 µM	93%
O=C(c1ccc(Nc2ncc(Cl)c(-c3cc4ccccc4s3)n2)cc1)N1CCC(N2CCCC2)CC1	binding, competition with immobilised ligand	1 µM	66%
CN(c1nccc(-c2cnn3ncccc23)n1)C1CC1	binding	1 µM	100%
O=C(c1ccc(Nc2nccc(-c3cc4ccccc4s3)n2)cc1)N1CCC(N2CCCC2)CC1	binding, competition with immobilised ligand	1 µM	71%
C[C@H]1CCN(c2nccc(-c3cnn4ncccc34)n2)C1	binding	1 µM	70%
CC(=O)Nc1c(C(C)=O)c(=O)n(C)c2nc(-c3ccc(Cl)cc3Cl)c(-c3ccc(Cl)cc3)cc12	cell-free assay, competition with immobilised ligand	1 µM	88%
F[C@@H]1CCN(c2nccc(-c3cnn4ncccc34)n2)C1	binding	1 µM	100%
COc1ccc2c(c1)O[C@H](c1ccc(OC)c(OC)c1)C[C@@H]2NC(=O)C1(c2ccc3c(c2)OC(F)(F)O3)CC1	cell-free assay, competition with immobilised ligand	1 µM	98%
FC(F)(F)Oc1cccc(-c2cnc3ccc(-c4ccncc4)nn23)c1	binding, competition with immobilised ligand	5 µM	100%
Cc1cc(NC(=O)c2cccc(S(F)(F)(F)(F)F)c2)cc(-n2ccn3nc(-c4cccnc4)cc23)c1	cell-free assay, competition with immobilised ligand	1 µM	91.3%
CC1CCCN1c1nccc(-c2cnn3ncccc23)n1 (stereo not shown)	binding	1 µM	100%
